Assay results gathered from unrelated publications.
Lines come from different studies, so protocols differ.
Target: High affinity nerve growth factor receptor (NTRK1, Homo sapiens, UniProt P04629)

For O=C(Nc1cccc(C(=O)Nc2ccc3[nH]ncc3c2)c1)Nc1ccccc1F, the inhibition was 42.7% (enzyme activity, inhibitor, FRET; 1 µM).
The remaining activity of Cc1[nH]c(/C=C2\C(=O)Nc3ccc(F)cc32)c(C)c1C(=O)N[C@H]1CCN(C(=O)N(C)C)C1 is reported as 34% (enzyme activity, inhibitor; 0.1 µM).
Cc1c(NC(=O)c2cc(C(N)=O)nc3cc(F)ccc23)c(C(F)(F)F)nn1Cc1ccc(C#N)cc1 has a remaining binding of 83% (cell-free assay, competition with immobilised ligand; 1 µM).
CCN(CC)CCNC(=O)c1c(C)[nH]c(/C=C2\C(=O)Nc3ccc(F)cc32)c1C has a remaining activity of 2% (enzyme activity, inhibitor; 1 µM).
With CCN(CC)c1ccc(C2=NNC(=O)CC2C)cc1[N+](=O)[O-] (stereo not drawn) the remaining activity was 118% (enzyme activity, inhibitor; 10 µM).
The remaining signal of Cc1ccc(NC(=O)c2ccc(CN3CCN(C)CC3)cc2)cc1Nc1nc(-c2cccnc2)cs1 is reported as 97.1% (cell-free assay; 0.5 µM).
CCOCCn1cc(C(=O)Nc2ccc(-n3nc(-c4cccnc4)cc3C(F)(F)F)cn2)ccc1=O gave a remaining binding of 100% (cell-free assay, competition with immobilised ligand; 1 µM).
The activity vs control of FC(F)(F)Oc1cccc(-c2cnc3ccc(-c4ccncc4)nn23)c1 is reported as 16% (enzyme activity, inhibitor, radiometric; 1 µM).
O=C(Nc1ccc(I)cc1)Nc1cccc(C(=O)Nc2ccc3[nH]ncc3c2)c1 has an inhibition of 47.4% (enzyme activity, inhibitor, FRET; 1 µM).
O=C(NS(=O)(=O)c1ccc(NCC2CCOCC2)c([N+](=O)[O-])c1)c1ccc(N2CCN(Cc3ccc(C(F)(F)F)cc3-c3ccc(Cl)cc3)CC2)cc1Oc1cnc2[nH]ccc2c1 gave a remaining binding of 100% (cell-free assay, competition with immobilised ligand; 1 µM).
With CC(C)(C)c1nc2c(s1)c1nc(N)ncc1c1ccc(NS(=O)(=O)c3c(F)cccc3F)c(F)c12 the remaining activity was 54% (enzyme activity, inhibitor, radiometric; 1 µM).
FC(F)c1nc2ccccc2n1-c1nc(N2CCOCC2)nc(N2CCOCC2)n1 has a remaining activity of 83% (enzyme activity, inhibitor; 10 µM).
O=C(Nc1ccc(Br)cc1)Nc1cccc(C(=O)Nc2ccc3[nH]ncc3c2)c1 has an inhibition of 50.5% (enzyme activity, inhibitor, FRET; 1 µM).
The remaining binding of CC(=O)N1CCC(c2ccc(C(=O)NC(=N)N)cc2C(F)(F)F)CC1 is reported as 100% (cell-free assay, competition with immobilised ligand; 1 µM).
With O=C(Nc1cnn(-c2csc(C(=O)NC3COC3)c2)c1)Nc1c(F)cccc1Cl the remaining activity was 87.8% (enzyme activity, inhibitor; 5 µM).
O=C(Nc1ccc2[nH]ncc2c1)c1cccc(NC(=O)c2cc(C(F)(F)F)ccc2F)c1 gave an inhibition of 34% (enzyme activity, inhibitor, FRET; 1 µM).
CC(C)(O)[C@H]1CC[C@H](Nc2ccc3ncc(-c4cccc(C(F)(F)F)c4)n3n2)CC1 gave a remaining activity of 21.9% (enzyme activity, inhibitor; 1 µM).
CNC(=O)c1ccc(Nc2ncc(C(F)(F)F)c(NCc3nccnc3N(C)S(C)(=O)=O)n2)cc1 has a remaining binding of 13% (binding, competition with immobilised ligand; 1 µM).
Cc1cc(NC(=O)c2cccc3cc(-c4cccc5[nH]nc(N)c45)ccc23)ccc1F has an activity vs control of 121% (enzyme activity, inhibitor; 0.1 µM).
CCS(=O)(=O)c1cc2cc(C[C@](O)(CC(C)(C)c3ccc(F)cc3C(N)=O)C(F)(F)F)[nH]c2cn1 has a remaining binding of 82% (cell-free assay, competition with immobilised ligand; 1 µM).
C[C@@H]1CCN(C(=O)CC#N)C[C@@H]1N(C)c1ncnc2[nH]ccc12 gave a remaining signal of 94.1% (cell-free assay; 0.5 µM).
